# According to ChEMBL document CHEMBL4673245, “Discovery of AZD9833, a Potent and Orally Bioavailable Selective Estrogen Receptor Degrader and Antagonist” (J Med Chem, 2020):
# Calls of active or inactive are those of the source. The rule behind the calls is not given here.
# Assays:
# [1] = molecular target: T1, Estrogen receptor (Homo sapiens) (UniProt P03372); assay: Induction of ERalpha degradation in human CAMA1 cells assessed as decrease in ER-alpha level at 0.1 uM by Western blot analysis relative to fulvestrant; format: cell-based; design: scale not given: the % may be the effect or the level left; conditions: CAMA-1
# T1 sequence (whole entry): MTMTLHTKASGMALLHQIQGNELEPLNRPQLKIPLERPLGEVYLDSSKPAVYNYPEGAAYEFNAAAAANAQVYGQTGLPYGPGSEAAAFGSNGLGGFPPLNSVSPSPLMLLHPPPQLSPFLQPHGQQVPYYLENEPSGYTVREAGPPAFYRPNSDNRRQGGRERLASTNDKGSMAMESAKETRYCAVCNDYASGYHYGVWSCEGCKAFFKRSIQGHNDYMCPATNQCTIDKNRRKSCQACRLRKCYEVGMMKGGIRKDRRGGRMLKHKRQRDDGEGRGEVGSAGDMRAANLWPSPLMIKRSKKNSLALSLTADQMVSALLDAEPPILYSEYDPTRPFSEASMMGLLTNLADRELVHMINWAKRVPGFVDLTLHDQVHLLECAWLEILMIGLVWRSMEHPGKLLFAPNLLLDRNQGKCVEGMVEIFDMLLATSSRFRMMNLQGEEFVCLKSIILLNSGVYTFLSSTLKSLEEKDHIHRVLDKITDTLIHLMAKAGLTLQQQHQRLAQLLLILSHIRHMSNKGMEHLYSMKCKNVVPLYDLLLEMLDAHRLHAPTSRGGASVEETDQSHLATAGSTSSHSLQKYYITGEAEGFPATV
# Method in brief: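 Western blot for ERα in MCF-7 and CAMA-1 cells after treatment at 0.1 µM. ER level is expressed as % degradation relative to fulvestrant, from a single experiment (n = 1).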
# [2] = molecular target: T1, Estrogen receptor (Homo sapiens); assay: Induction of ERalpha degradation in human MCF7 cells assessed as decrease in ER-alpha level at 0.1 uM by Western blot analysis relative to fulvestrant; format: cell-based; design: scale not given: the % may be the effect or the level left
# [3] = Intrinsic clearance in human hepatocytes assessed per million cells; format: ADME, cell-based, Hepatocyte; conditions: read-out: CLH
# Method in brief: (§1)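 Hepatocyte intrinsic clearance measured from DMSO stock in isolated hepatocytes diluted to 1x10⁶ cells/mL; rate expressed as µl/min/10⁶ cells.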
# [4] = Intrinsic clearance in rat hepatocytes assessed per million cells; format: ADME, cell-based, Hepatocyte; conditions: read-out: CLH; method in brief: as §1
# [5] = Fraction unbound in human plasma by equilibrium dialysis method; format: ADME, cell-free
# Method in brief: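 Fraction unbound measured from DMSO stock by equilibrium dialysis in 10% human plasma.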
# [6] = Lipophilicity, log D of the compound in buffer and octanol at pH 7.4 by shake flask method; format: physicochemical
# Method in brief: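 logD at pH 7.4 by shake flask, buffer/octanol volume ratio 100:1.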
# [7] = molecular target: T1, Estrogen receptor (Homo sapiens); assay: Induction of ERalpha degradation in human MCF7 cells assessed as maximum degradation incubated for 18 to 24 hrs by Alexa fluor 488/Hoechst staining based immunofluorescence imaging analysis relative to fulvestrant; format: cell-based; conditions: time lower […], time upper […]
# Estrogen receptor [8] = molecular target: T2, Estrogen receptor (Homo sapiens, UniProt P03372); assay: Induction of ERalpha degradation in human MCF7 cells assessed as decrease in ER-alpha level incubated for 18 to 24 hrs by Alexa fluor 488/Hoechst staining based immunofluorescence imaging analysis; format: cell-based
# T2 sequence (P03372 whole entry): T1 sequence (whole entry)
# Method in brief: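 ER degradation in MCF-7 cells via cellular degradation assay; n ≥ 2, degradation also expressed as %Dmax relative to fulvestrant.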
# Estrogen receptor [9] = molecular target: T2, Estrogen receptor; assay: Displacement of fluormone ES2 green reagent from human GST-tagged ERalpha LBD (282 to 595 residues) expressed in baculovirus infected insect cells incubated for 1 hrs by TR-FRET Lanthascreen assay
# [10] = molecular target: Voltage-gated inwardly rectifying potassium channel KCNH2 (Homo sapiens, UniProt Q12809); assay: Inhibition of human ERG by plate-based planar patch clamp technique
# Method in brief: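 hERG tail current inhibition recorded on a plate-based planar patch clamp system; IC50 reported.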
# MCF7 = assay: Antitumor activity against human […] cells xenografted in CB17 SCID mouse assessed as tumor regression at 5 mg, po administered via gavage three times a week for 21 days; format: functional, organism-based; conditions: time 21.0 day
# Mus musculus = assay: In vivo antagonist activity at ERalpha in human MCF7 cells xenografted CB17 SCID mouse assessed as decrease in PR expression level at 5 mg, po administered via gavage three times a week for 21 days measured 24 hrs post last dose by Western blot analysis; format: functional, organism-based; conditions: time 21.0 day
# Cytochrome P450 2C9 = Cytochrome P450 2C9 (Homo sapiens, UniProt P11712); assay: Inhibition of CYP2C9 in human liver microsomes; format: ADME; conditions: human, microsomes
# Method in brief: (§2)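 High-throughput human liver microsome panel of five CYP isoforms; inhibition reported as IC50.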
# Cytochrome P450 2C19 = Cytochrome P450 2C19 (Homo sapiens, UniProt P33261); assay: Inhibition of CYP2C19 in human liver microsomes; format: ADME; conditions: human, microsomes; method in brief: as §2
# Cytochrome P450 1A2 = molecular target: T3, Cytochrome P450 1A2 (Homo sapiens, UniProt P05177); assay: Inhibition of CYP1A2 in human liver microsomes; format: ADME; conditions: human, microsomes; method in brief: as §2
# T3 sequence (P05177 whole entry): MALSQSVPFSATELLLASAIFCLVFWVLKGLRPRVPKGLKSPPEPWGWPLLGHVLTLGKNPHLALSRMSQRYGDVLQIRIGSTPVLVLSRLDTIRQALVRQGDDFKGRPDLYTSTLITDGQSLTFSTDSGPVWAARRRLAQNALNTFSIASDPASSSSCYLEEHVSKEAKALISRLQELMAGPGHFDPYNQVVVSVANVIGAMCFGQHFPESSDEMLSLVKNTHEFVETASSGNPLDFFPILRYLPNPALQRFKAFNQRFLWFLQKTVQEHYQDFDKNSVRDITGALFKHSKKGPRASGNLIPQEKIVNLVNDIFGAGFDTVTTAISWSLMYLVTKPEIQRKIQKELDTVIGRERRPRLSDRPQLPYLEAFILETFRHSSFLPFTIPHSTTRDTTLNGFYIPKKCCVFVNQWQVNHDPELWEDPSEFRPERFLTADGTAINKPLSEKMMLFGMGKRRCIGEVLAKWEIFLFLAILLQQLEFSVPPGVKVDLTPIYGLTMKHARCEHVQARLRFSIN
# [11] = Dissociation constant, dibasic pKa of compound in 0.1 M potassium chloride in presence of piperidine by UV-vis spectroscopy; format: physicochemical
# [12] = Oral bioavailability in rat at 1 mg/kg; format: ADME, organism-based; conditions: in vivo
# Method in brief: (§3)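 Rat PK: single IV dose 0.5 mg/kg and oral dose 1 mg/kg, formulated in 5% DMSO:95% hydroxypropyl-β-cyclodextrin (30% w/v), dosed at 1 mL/kg IV and 4 mL/kg PO.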
# [13] = Half-life in rat at 0.5 mg/kg, iv or 1 mg/kg, po; format: ADME, organism-based; conditions: in vivo; method in brief: as §3
# [14] = Volume of distribution at steady state in rat at 0.5 mg/kg, iv or 1 mg/kg, po; format: ADME, organism-based; conditions: in vivo, read-out: Vdss
# Method in brief: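 Rat dosed IV at 0.5 mg/kg and PO at 1 mg/kg, both formulated in 5% DMSO:95% hydroxypropyl-β-cyclodextrin (30% w/v), at 1 mL/kg IV and 4 mL/kg PO. Vdss (L/kg) derived from the pharmacokinetic profile after dosing.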
# [15] = Clearance in rat at 0.5 mg/kg, iv or 1 mg/kg, po; format: ADME, organism-based; conditions: in vivo; method in brief: as §3
# Cytochrome P450 3A4 = Cytochrome P450 3A4 (Homo sapiens, UniProt P08684); assay: Inhibition of CYP3A4 in human liver microsomes; format: ADME; method in brief: as §2
# Cytochrome P450 2D6 = Cytochrome P450 2D6 (Homo sapiens, UniProt P10635); assay: Inhibition of CYP2D6 in human liver microsomes; format: ADME; method in brief: as §2
# [16] = Dissociation constant, dibasic pKa of compound in 0.1 M potassium chloride in presence of azetidine by UV-vis spectroscopy; format: physicochemical
# [17] = Fraction unbound in dog plasma; format: ADME, cell-free, Canis lupus familiaris
# [18] = Fraction unbound in mouse plasma; format: ADME, cell-free
# [19] = Fraction unbound in rat plasma; format: ADME, cell-free
# [20] = Solubility of compound in phosphate buffer at pH 7.4 incubated for 24 hrs at 25 degree C; format: physicochemical
# Method in brief: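 Aqueous phosphate buffer pH 7.4, compound added from DMSO stock, equilibrated 24 h at 25 °C.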
# Sequence of Voltage-gated inwardly rectifying potassium channel KCNH2 (Q12809 whole entry): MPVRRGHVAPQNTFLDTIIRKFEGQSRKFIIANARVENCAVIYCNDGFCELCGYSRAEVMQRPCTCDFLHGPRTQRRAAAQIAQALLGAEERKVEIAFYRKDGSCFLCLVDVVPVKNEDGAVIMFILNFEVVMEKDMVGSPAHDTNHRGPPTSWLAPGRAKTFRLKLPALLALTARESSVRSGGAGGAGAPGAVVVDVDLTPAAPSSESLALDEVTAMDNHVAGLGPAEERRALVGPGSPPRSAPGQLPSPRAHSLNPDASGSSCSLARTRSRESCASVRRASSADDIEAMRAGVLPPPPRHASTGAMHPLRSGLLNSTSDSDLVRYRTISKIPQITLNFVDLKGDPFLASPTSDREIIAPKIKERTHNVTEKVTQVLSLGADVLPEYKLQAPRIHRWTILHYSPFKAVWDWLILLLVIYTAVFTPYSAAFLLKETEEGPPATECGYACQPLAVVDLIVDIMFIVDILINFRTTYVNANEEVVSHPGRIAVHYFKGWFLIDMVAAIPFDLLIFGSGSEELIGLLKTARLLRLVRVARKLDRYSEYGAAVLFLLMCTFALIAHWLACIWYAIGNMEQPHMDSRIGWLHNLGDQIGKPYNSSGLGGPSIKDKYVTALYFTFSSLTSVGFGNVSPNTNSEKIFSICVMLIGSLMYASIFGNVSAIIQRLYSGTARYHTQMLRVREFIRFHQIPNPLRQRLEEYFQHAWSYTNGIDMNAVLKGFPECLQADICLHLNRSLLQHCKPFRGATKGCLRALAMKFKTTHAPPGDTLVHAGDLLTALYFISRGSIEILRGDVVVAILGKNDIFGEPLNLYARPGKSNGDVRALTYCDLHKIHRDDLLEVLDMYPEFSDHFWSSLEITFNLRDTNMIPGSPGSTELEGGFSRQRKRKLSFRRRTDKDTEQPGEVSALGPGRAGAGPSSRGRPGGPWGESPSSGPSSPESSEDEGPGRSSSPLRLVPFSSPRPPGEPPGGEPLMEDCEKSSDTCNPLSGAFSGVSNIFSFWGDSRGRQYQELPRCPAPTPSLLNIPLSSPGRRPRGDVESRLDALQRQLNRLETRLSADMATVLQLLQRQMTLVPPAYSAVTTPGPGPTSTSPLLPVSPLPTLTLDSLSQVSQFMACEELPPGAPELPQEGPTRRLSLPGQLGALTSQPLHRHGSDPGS
# Sequence of Cytochrome P450 3A4 (P08684 whole entry): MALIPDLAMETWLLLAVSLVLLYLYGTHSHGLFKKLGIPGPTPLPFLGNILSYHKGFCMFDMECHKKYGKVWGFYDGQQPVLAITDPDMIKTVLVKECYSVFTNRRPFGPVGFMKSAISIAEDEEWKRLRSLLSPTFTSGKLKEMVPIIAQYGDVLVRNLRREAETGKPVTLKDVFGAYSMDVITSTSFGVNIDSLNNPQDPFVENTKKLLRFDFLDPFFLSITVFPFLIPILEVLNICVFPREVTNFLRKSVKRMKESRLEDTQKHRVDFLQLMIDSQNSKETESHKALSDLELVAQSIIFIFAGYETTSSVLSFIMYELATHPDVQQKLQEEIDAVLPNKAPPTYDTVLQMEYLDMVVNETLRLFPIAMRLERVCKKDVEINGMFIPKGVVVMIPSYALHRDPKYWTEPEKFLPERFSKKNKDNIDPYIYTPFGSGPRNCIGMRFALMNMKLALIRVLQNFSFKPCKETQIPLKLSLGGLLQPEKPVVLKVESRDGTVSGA
# Sequence of Cytochrome P450 2C9 (P11712 whole entry, canonical isoform): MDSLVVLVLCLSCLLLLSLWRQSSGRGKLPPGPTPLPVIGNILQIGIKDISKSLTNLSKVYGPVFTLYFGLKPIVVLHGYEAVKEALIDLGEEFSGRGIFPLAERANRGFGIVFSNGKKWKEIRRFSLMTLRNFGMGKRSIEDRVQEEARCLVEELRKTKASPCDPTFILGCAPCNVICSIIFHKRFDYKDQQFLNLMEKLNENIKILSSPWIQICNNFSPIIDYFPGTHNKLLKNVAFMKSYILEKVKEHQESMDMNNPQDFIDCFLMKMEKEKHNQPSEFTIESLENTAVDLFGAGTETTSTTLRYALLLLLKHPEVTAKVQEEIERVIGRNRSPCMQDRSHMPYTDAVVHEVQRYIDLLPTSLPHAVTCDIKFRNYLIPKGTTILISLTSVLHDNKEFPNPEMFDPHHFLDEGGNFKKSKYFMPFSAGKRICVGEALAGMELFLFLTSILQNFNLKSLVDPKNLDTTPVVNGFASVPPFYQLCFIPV
# Sequence of Cytochrome P450 2D6 (P10635 whole entry): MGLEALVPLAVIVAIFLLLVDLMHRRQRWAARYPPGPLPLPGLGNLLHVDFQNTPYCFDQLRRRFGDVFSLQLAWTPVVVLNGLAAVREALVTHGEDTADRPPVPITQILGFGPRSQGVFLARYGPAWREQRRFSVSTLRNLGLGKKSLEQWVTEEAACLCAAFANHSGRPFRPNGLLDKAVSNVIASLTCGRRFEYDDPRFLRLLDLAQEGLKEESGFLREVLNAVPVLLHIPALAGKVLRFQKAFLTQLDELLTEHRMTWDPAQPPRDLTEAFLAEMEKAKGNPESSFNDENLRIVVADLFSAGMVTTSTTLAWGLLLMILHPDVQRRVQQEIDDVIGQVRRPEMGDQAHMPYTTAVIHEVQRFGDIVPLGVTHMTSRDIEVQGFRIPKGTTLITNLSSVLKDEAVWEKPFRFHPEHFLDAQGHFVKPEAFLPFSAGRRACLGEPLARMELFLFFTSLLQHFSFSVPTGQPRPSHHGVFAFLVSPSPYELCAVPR
# Sequence of Cytochrome P450 2C19 (P33261 whole entry): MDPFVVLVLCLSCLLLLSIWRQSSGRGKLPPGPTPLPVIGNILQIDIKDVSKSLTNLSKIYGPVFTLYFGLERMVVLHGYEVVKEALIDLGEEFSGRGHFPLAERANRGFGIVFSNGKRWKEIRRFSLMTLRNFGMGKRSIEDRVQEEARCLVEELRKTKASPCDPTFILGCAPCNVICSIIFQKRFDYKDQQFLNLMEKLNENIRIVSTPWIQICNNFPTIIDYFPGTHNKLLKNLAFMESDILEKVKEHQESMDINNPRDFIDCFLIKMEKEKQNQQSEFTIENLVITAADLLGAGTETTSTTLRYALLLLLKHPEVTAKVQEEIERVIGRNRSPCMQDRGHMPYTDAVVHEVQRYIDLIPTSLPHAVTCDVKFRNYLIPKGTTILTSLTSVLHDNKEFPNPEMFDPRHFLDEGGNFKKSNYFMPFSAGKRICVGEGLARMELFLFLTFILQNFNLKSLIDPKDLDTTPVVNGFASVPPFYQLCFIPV
SMILES,Activity [1] [%],Activity [2] [%],hepatocyte CLint [3] [µL/min/1e6 cells],hepatocyte CLint [4] [µL/min/1e6 cells],fraction unbound [5],logD [6],Emax [7] [%],IC50 (Estrogen receptor [8]) [nM],IC50 (Estrogen receptor [9]) [nM],IC50 [10] [µM],further results
C[C@@H]1Cc2c(ccc3[nH]ncc23)[C@@H](c2ccc(OCCN3CC(CF)C3)cn2)N1CC(F)(F)F,80,91,3,45,0.22,3,96,0.398,1.26,–,–
C[C@@H]1Cc2c(ccc3[nH]ncc23)[C@@H](c2ccc(N[C@H]3CCN(CCCF)C3)cn2)N1CC(F)(F)F,104,95,5,22,0.18,3,99,0.126,2.51,13,–
C[C@]12CC[C@@H]3c4ccc(O)cc4C[C@@H](CCCCCCCCC[S+]([O-])CCCC(F)(F)C(F)(F)F)[C@H]3[C@@H]1CC[C@@H]2O (stereo partly drawn),–,–,–,–,–,–,–,–,–,–,Activity (MCF7): Active; Activity (Mus musculus): Active
C[C@@H]1Cc2c(ccc3[nH]ccc23)[C@@H](c2ccc(NC3CN(CCCF)C3)cn2)N1CC(F)(F)F,85,98,3,10,0.073,3.2,98,0.158,3.16,–,–
C[C@@H]1Cc2c(ccc3[nH]ncc23)[C@@](C)(c2ccc(NC3CN(CCCF)C3)cn2)N1CC(F)F,–,–,–,114,0.1,–,96,1,10,13,–
COc1cc(NC2CN(CCCF)C2)ccc1[C@@H]1c2ccc3[nH]ncc3c2C[C@@H](C)N1CC1(F)CC1,84,89,–,7,0.34,–,96,0.316,7.94,–,inhibition (INH) (Cytochrome P450 2C9): Not Active; inhibition (INH) (Cytochrome P450 2C19): Not Active; inhibition (INH) (Cytochrome P450 1A2): Not Active; pKa [11]: 7.8; bioavailability [12]: 3%; half-life [13]: 660 min; Vd [14]: 71 L/kg; clearance [15]: 125 mL/min/kg; IC50 (Cytochrome P450 3A4): 11 µM; IC50 (Cytochrome P450 2D6): 1200 nM; pKa [16]: 8.7; fraction unbound [17]: 0.22; fraction unbound [18]: 0.39; fraction unbound [19]: 0.51; solubility at 24 h [20]: > 900 µM
